# From ChEMBL document CHEMBL4011658 (J Med Chem, 2017)
# Activity calls are given as the source filed them. No cut-off for these calls is given here.
# Tests used:
# Cryptococcus neoformans [1] = test: Antifungal activity against Cryptococcus neoformans ATCC 90113 after 70 to 74 hrs by alamar blue dye based CLSI method; type: functional
# SK-OV-3 = test: Cytotoxicity against human SKOV3 cells assessed as reduction in cell viability after 48 hrs by neutral red uptake assay; type: cell-based; conditions: sk-ov-3, 48 h
# Summary of the method: (§1)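 Cells seeded at 25 000 per well and grown 24 h to confluence, then exposed to peptides up to 10 μg/mL for 48 h; viability by modified neutral red uptake; doxorubicin positive control, DMSO negative control.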
# SK-MEL = test: Cytotoxicity against human SK-MEL cells assessed as reduction in cell viability after 48 hrs by neutral red uptake assay; type: cell-based; summary of the method: as §1
# BT-549 = test: Cytotoxicity against human BT549 cells assessed as reduction in cell viability after 48 hrs by neutral red uptake assay; type: cell-based; conditions: bt-549, 48 h; summary of the method: as §1
# LLC-PK1 = test: Cytotoxicity against pig LLC-PK1 cells assessed as reduction in cell viability after 48 hrs by neutral red uptake assay; type: cell-based, Sus scrofa; conditions: llc-pk1, 48 h; summary of the method: as §1
# Vero = test: Cytotoxicity against African green monkey Vero cells assessed as reduction in cell viability after 48 hrs by neutral red uptake assay; type: cell-based; conditions: chlorocebus sabaeus; summary of the method: as §1
# [2] = Selectivity index, ratio of cytotoxicity against human SKOV3 cells to IC50 for Cryptococcus neoformans ATCC 90113; type: toxicity, cell-based; conditions: read-out: Selectivity Index
# [3] = Selectivity index, ratio of cytotoxicity against human SK-MEL cells to IC50 for Cryptococcus neoformans ATCC 90113; type: toxicity, cell-based; conditions: read-out: Selectivity Index
# [4] = Selectivity index, ratio of cytotoxicity against human BT549 cells to IC50 for Cryptococcus neoformans ATCC 90113; type: toxicity, cell-based; conditions: read-out: Selectivity Index
# [5] = Selectivity index, ratio of cytotoxicity against pig LLC-PK1 cells to IC50 for Cryptococcus neoformans ATCC 90113; type: toxicity, cell-based; conditions: read-out: Selectivity Index
# [6] = Selectivity index, ratio of cytotoxicity against African green monkey VERO cells to IC50 for Cryptococcus neoformans ATCC 90113; type: toxicity, cell-based; conditions: read-out: Selectivity Index
# Staphylococcus aureus [7] = test: Antibacterial activity against Staphylococcus aureus ATCC 29213 after […] hrs by alamar blue dye based CLSI method; type: functional
# Staphylococcus aureus [8] = test: Antibacterial activity against methicillin-resistant Staphylococcus aureus ATCC 33591 after 16 to 20 hrs by alamar blue dye based CLSI method; type: functional
# [9] = Selectivity index, ratio of cytotoxicity against human SKOV3 cells to IC50 for Staphylococcus aureus ATCC 29213; type: toxicity, cell-based; conditions: read-out: Selectivity Index
# Summary of the method: (§2)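 Selectivity index is the ratio CTX/IC50. For CTX, cells were seeded at 25 000 per well and grown 24 h, then exposed to peptide up to 10 μg/mL for 48 h, with viability by neutral red uptake. […] The inoculum was 5 × 10^5 CFU/mL, with OD530 read before and after incubation.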
# [10] = Selectivity index, ratio of cytotoxicity against human SK-MEL cells to IC50 for Staphylococcus aureus ATCC 29213; type: toxicity, cell-based; conditions: read-out: Selectivity Index; summary of the method: as §2
# [11] = Selectivity index, ratio of cytotoxicity against human BT549 cells to IC50 for Staphylococcus aureus ATCC 29213; type: toxicity, cell-based; conditions: read-out: Selectivity Index; summary of the method: as §2
# [12] = Selectivity index, ratio of cytotoxicity against pig LLC-PK1 cells to IC50 for Staphylococcus aureus ATCC 29213; type: toxicity, cell-based; conditions: read-out: Selectivity Index; summary of the method: as §2
# [13] = Selectivity index, ratio of cytotoxicity against African green monkey VERO cells to IC50 for Staphylococcus aureus ATCC 29213; type: toxicity, cell-based; conditions: read-out: Selectivity Index; summary of the method: as §2
# [14] = Selectivity index, ratio of cytotoxicity against human SKOV3 cells to IC50 for methicillin-resistant Staphylococcus aureus ATCC 33591; type: toxicity, cell-based; conditions: read-out: Selectivity Index
# Summary of the method: (§3)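 Selectivity index is the ratio CTX/IC50. For CTX, cells were seeded at 25 000 per well and grown 24 h, then given peptide up to 10 μg/mL for 48 h, with neutral red uptake read-out. […] OD530 was read before and after 16−20 h at 35 °C.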
# [15] = Selectivity index, ratio of cytotoxicity against human SK-MEL cells to IC50 for methicillin-resistant Staphylococcus aureus ATCC 33591; type: toxicity, cell-based; conditions: read-out: Selectivity Index; summary of the method: as §3
# [16] = Selectivity index, ratio of cytotoxicity against human BT549 cells to IC50 for methicillin-resistant Staphylococcus aureus ATCC 33591; type: toxicity, cell-based; conditions: read-out: Selectivity Index; summary of the method: as §3
# [17] = Selectivity index, ratio of cytotoxicity against pig LLC-PK1 cells to IC50 for methicillin-resistant Staphylococcus aureus ATCC 33591; type: toxicity, cell-based; conditions: read-out: Selectivity Index; summary of the method: as §3
# [18] = Selectivity index, ratio of cytotoxicity against African green monkey VERO cells to IC50 for methicillin-resistant Staphylococcus aureus ATCC 33591; type: toxicity, cell-based; conditions: read-out: Selectivity Index; summary of the method: as §3
# Escherichia coli = test: Antibacterial activity against Escherichia coli ATCC 35218 after 16 to 20 hrs by alamar blue dye based CLSI method; type: functional
# Candida = test: Antifungal activity against Candida; type: functional
# Aspergillus = test: Antifungal activity against Aspergillus; type: functional
# Cryptococcus neoformans [19] = test: Antifungal activity against Cryptococcus neoformans ATCC 350 after 70 to 74 hrs by alamar blue dye based CLSI method; type: functional
# Cryptococcus neoformans [20] = test: Fungicidal activity against Cryptococcus neoformans ATCC 350 at 0.39 ug/ml up to 4 hrs by time kill assay; type: functional
# [21] = Metabolic stability of the compound assessed as trypsin (unknown origin)-mediated compound hydrolysis at compound to trypsin ratio of 100 to 0.5 after 2 hrs by RP-HPLC analysis; type: ADME; conditions: human
# Summary of the method: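 Peptide:trypsin 100:0.5 mol/mol in 0.1 M NH4CO3, 0.1 mM CaCl2, pH 8.3, shaken at 37 °C, 200 rpm; aliquot analysed by RP-HPLC, retention time and peak intensity compared with untreated peptide; 2 h sampling per results text.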
# Cryptococcus neoformans [22] = test: Induction of membrane permeabilization in Cryptococcus neoformans ATCC 350 assessed as increase in propidium iodide uptake at 0.39 ug/ml after 1 hr by confocal microscopic analysis; type: functional
# Cryptococcus neoformans [23] = test: Induction of membrane permeabilization in Cryptococcus neoformans ATCC 350 at 0.39 ug/ml after 1 hr using FITC labeled compound by confocal microscopic analysis; type: functional
# Cryptococcus neoformans [24] = test: Induction of nuclear fragmentation in Cryptococcus neoformans ATCC 350 at 0.39 ug/ml after 1 hr by DAPI staining based confocal microscopic analysis; type: functional
# Cryptococcus neoformans [25] = test: Induction of morphological changes in Cryptococcus neoformans ATCC 350 assessed as cell wall breakage at 0.39 ug/ml after 1 hr by uranyl acetate/lead acetate staining based scanning electron microscopic analysis; type: functional
# Cryptococcus neoformans [26] = test: Disruption of cell wall membrane in Cryptococcus neoformans ATCC 350 at 0.39 ug/ml after 1 hr by uranyl acetate/lead acetate staining based transmission electron microscopic analysis; type: functional
# Cryptococcus neoformans [27] = test: Disruption of plasma membrane in Cryptococcus neoformans ATCC 350 at 0.39 ug/ml after 1 hr by uranyl acetate/lead acetate staining based transmission electron microscopic analysis; type: functional
# Cryptococcus neoformans [28] = test: Synergistic antifungal activity against Cryptococcus neoformans ATCC 350 in presence of fluconazole by checkerboard method; type: functional
# Cryptococcus neoformans [29] = test: Synergistic antifungal activity against Cryptococcus neoformans ATCC 350 in presence of amphotericin B by checkerboard method; type: functional
# Cryptococcus neoformans [30] = test: Synergistic antifungal activity against Cryptococcus neoformans ATCC 350 assessed as fold reduction in MIC in presence of fluconazole by checkerboard method relative to control; type: functional
# Cryptococcus neoformans [31] = test: Synergistic antifungal activity against Cryptococcus neoformans ATCC 350 assessed as fold reduction in MIC in presence of amphotericin B by checkerboard method relative to control; type: functional
# Cryptococcus neoformans [32] = test: Synergistic antifungal activity against Cryptococcus neoformans ATCC 350 assessed as fold reduction in fluconazole MIC by checkerboard method relative to fluconazole alone; type: functional
# Cryptococcus neoformans [33] = test: Synergistic antifungal activity against Cryptococcus neoformans ATCC 350 assessed as fold reduction in amphotericin B MIC by checkerboard method relative to amphotericin B alone; type: functional
smiles,measurement,setting,value
COC(=O)[C@H](Cc1c[nH]c(-c2ccc(-c3ccccc3)cc2)n1)NC(=O)[C@H](Cc1c[nH]c2ccccc12)NC(=O)[C@@H](N)Cc1c[nH]c(-c2ccc(-c3ccccc3)cc2)n1,IC50,Cryptococcus neoformans [1],0.35 µg/mL
same,MFC,Cryptococcus neoformans [1],0.63 µg/mL
same,MIC,Cryptococcus neoformans [1],0.63 µg/mL
same,Activity,SK-OV-3,> 10 µg/mL
same,Activity,SK-MEL,> 10 µg/mL
same,Activity,BT-549,> 10 µg/mL
same,Activity,LLC-PK1,> 10 µg/mL
same,Activity,Vero,> 10 µg/mL
same,selectivity ratio,[2],> 28.6
same,selectivity ratio,[3],> 28.6
same,selectivity ratio,[4],> 28.6
same,selectivity ratio,[5],> 28.6
same,selectivity ratio,[6],> 28.6
same,IC50,Staphylococcus aureus [7],2.56 µg/mL
same,MBC,Staphylococcus aureus [7],> 20 µg/mL
same,MIC,Staphylococcus aureus [7],> 20 µg/mL
same,IC50,Staphylococcus aureus [8],1.93 µg/mL
same,MBC,Staphylococcus aureus [8],10 µg/mL
same,MIC,Staphylococcus aureus [8],5 µg/mL
same,selectivity ratio,[9],> 3.9
same,selectivity ratio,[10],> 3.9
same,selectivity ratio,[11],> 3.9
same,selectivity ratio,[12],> 3.9
same,selectivity ratio,[13],> 3.9
same,selectivity ratio,[14],> 5.18
same,selectivity ratio,[15],> 5.18
same,selectivity ratio,[16],> 5.18
same,selectivity ratio,[17],> 5.18
same,selectivity ratio,[18],> 5.18
same,Activity,Escherichia coli,inactive
same,Activity,Candida,inactive
same,Activity,Aspergillus,inactive
same,MIC,Cryptococcus neoformans [19],0.44 µM
same,Activity,Cryptococcus neoformans [20],Active
same,Stability,[21],Stable
same,Activity,Cryptococcus neoformans [22],Active
same,Activity,Cryptococcus neoformans [23],Active
same,Activity,Cryptococcus neoformans [24],Active
same,Activity,Cryptococcus neoformans [25],Active
same,Activity,Cryptococcus neoformans [26],Active
same,Activity,Cryptococcus neoformans [27],Active
same,fractional inhibitory concentration index (FICI),Cryptococcus neoformans [28],0.308
same,fractional inhibitory concentration index (FICI),Cryptococcus neoformans [29],0.092
same,fold change (FC),Cryptococcus neoformans [30],16
same,fold change (FC),Cryptococcus neoformans [31],32
same,fold change (FC),Cryptococcus neoformans [32],4
same,fold change (FC),Cryptococcus neoformans [33],16
